Published values gathered from unrelated publications.
Method: competition with immobilised ligand
RPS6KA1 C-terminal kinase domain: Ribosomal protein S6 kinase alpha-1, C-terminal kinase domain (RPS6KA1, Homo sapiens, UniProt Q15418)
RPS6KA1 N-terminal kinase domain: Ribosomal protein S6 kinase alpha-1, N-terminal kinase domain (RPS6KA1, Homo sapiens, UniProt Q15418)

O=C(NCCCN1CCOCC1)c1ccc(Nc2ncc(Cl)c(-c3ccc(Cl)s3)n2)cc1  remaining binding (RPS6KA1 C-terminal kinase domain; binding; 1 µM): 72%
C[C@@H](c1ccc(-n2cnc3c(N)ncnc32)cc1)N1CCc2nn(C)c(Cc3ccccc3)c2C1=O  remaining binding (RPS6KA1 C-terminal kinase domain; binding; 0.1 µM): 100%
O=C(c1ccc(Nc2ncc(Cl)c(-c3cc4ccccc4s3)n2)cc1)N1CCC(N2CCCC2)CC1  remaining binding (RPS6KA1 N-terminal kinase domain; binding; 1 µM): 63%
O=C(NCc1ncc(C(F)(F)F)cc1Cl)c1ccc2c(c1)C1(CCS(=O)(=O)CC1)[C@H](C1CC1)N2S(=O)(=O)c1ccc(F)cc1  remaining binding (RPS6KA1 N-terminal kinase domain; cell-free assay; 1 µM): 100%
O=C(Nc1c[nH]nc1C(=O)NC1CCNCC1)c1cc(F)cc(F)c1  remaining binding (RPS6KA1 C-terminal kinase domain; binding; 1 µM): 100%
F[C@@H]1CCN(c2nccc(-c3cnn4ncccc34)n2)C1  remaining binding (RPS6KA1 N-terminal kinase domain; binding; 1 µM): 100%
CS(=O)(=O)NCC[C@H](NC(=O)c1cncc2c1cnn2-c1ccc(F)cc1)c1ccnc(S(C)(=O)=O)c1  remaining binding (RPS6KA1 N-terminal kinase domain; cell-free assay; 1 µM): 100%
O=C(c1ccc(Nc2nccc(-c3cc4ccccc4s3)n2)cc1)N1CCC(N2CCCC2)CC1  remaining binding (RPS6KA1 N-terminal kinase domain; binding; 1 µM): 100%
COc1cnc(Nc2cccc(S(N)(=O)=O)c2)nc1N1CCN(c2ccccc2)CC1  remaining binding (RPS6KA1 N-terminal kinase domain; binding; 1 µM): 100%
Cc1cnc(Nc2ccc(C(=O)N3CCC(N4CCCC4)CC3)cc2)nc1-c1cc2ccccc2s1  remaining binding (RPS6KA1 C-terminal kinase domain; binding; 1 µM): 74%
C[C@@H]1CN(c2cc(-c3n[nH]c4ccc(OC5(C)CC5)cc34)ncn2)C[C@H](C)O1  remaining binding (RPS6KA1 N-terminal kinase domain; cell-free assay; 0.1 µM): 97%
COc1ccnn2ncc(-c3ccnc(N(C)C)n3)c12  remaining binding (RPS6KA1 N-terminal kinase domain; binding; 1 µM): 100%
Nc1ncc2c(n1)-c1c([nH]c3ccc(C#CC4CC4)cc13)CCCC2  remaining binding (RPS6KA1 N-terminal kinase domain; binding; 1 µM): 90%
CN(c1nccc(-c2cnn3ncccc23)n1)C1CC1  remaining binding (RPS6KA1 N-terminal kinase domain; binding; 1 µM): 100%
O=C(NCCCN1CCOCC1)c1ccc(Nc2nccc(-c3cc4ccccc4s3)n2)cc1  remaining binding (RPS6KA1 N-terminal kinase domain; binding; 1 µM): 87%
CN(C)c1nccc(-c2cnn3ncccc23)n1  remaining binding (RPS6KA1 C-terminal kinase domain; binding; 1 µM): 100%
O=C(NCC1CCOCC1)c1n[nH]cc1NC(=O)c1c(F)cccc1F  remaining binding (RPS6KA1 C-terminal kinase domain; binding; 1 µM): 93%
c1cncc(-c2cccc(Nc3nccc(NC4CCCCC4)n3)c2)c1  remaining binding (RPS6KA1 C-terminal kinase domain; binding; 10 µM): 99%
O=C(c1ccc(Nc2ncc(Cl)c(-c3ccc(Cl)s3)n2)cc1)N1CCC(N2CCCC2)CC1  remaining binding (RPS6KA1 C-terminal kinase domain; binding; 1 µM): 72%
COc1cnc(Nc2cccc(S(N)(=O)=O)c2)nc1N1CCN(c2ccccc2)C(=O)C1  remaining binding (RPS6KA1 C-terminal kinase domain; binding; 1 µM): 92%
Cc1cnn2ncc(-c3ccnc(N(C)C)n3)c2c1  remaining binding (RPS6KA1 N-terminal kinase domain; binding; 1 µM): 100%
C=CC(=O)N1CCC(C(=O)NCC(=O)N2CCN(c3nc(-c4cnc(N)nc4C(F)F)nc(N4CCOCC4)n3)CC2)CC1  remaining binding (RPS6KA1 N-terminal kinase domain; binding; 1 µM): 100%
CN(C)c1ncnc(-c2ccc3nc(Nc4cc(CN5CCN(C(=O)CC(F)(F)F)CC5)ccn4)[nH]c3c2)c1Cl  remaining binding (RPS6KA1 C-terminal kinase domain; cell-free assay; 1 µM): 98%
N[C@H]1CCN(c2nccc(-c3cnn4ncccc34)n2)C1  remaining binding (RPS6KA1 N-terminal kinase domain; binding; 1 µM): 100%
CCC(=N\O)/C(C)=C/c1ccc(F)cc1  remaining binding (RPS6KA1 N-terminal kinase domain; cell-free assay; 1 µM): 100%
COc1ncc2cc3ccccc3nc2c1C#N  remaining binding (RPS6KA1 N-terminal kinase domain; cell-free assay; 5 µM): 91%
CN(CCCC(F)(F)F)c1nccc(-c2cnn3ncccc23)n1  remaining binding (RPS6KA1 C-terminal kinase domain; binding; 1 µM): 100%
FC(F)(F)Oc1cccc(-c2cnc3ccc(-c4ccncc4)nn23)c1  remaining binding (RPS6KA1 N-terminal kinase domain; binding; 5 µM): 63%
CO[C@@H](C)c1c(Nc2ccc([C@@H](N(C)C(=O)C3CCS(=O)(=O)CC3)C(F)(F)F)cc2)cnc2cc(Cl)nn12  remaining binding (RPS6KA1 C-terminal kinase domain; cell-free assay; 1 µM): 99%
CCN1CCN(Cc2ccc(C(=O)Nc3ccc(C)c(Oc4ccc5c(c4)CC(=O)N5)c3)cc2C(F)(F)F)CC1  remaining binding (RPS6KA1 N-terminal kinase domain; binding; 1 µM): 91%
O=C(NS(=O)(=O)c1ccc(NCC2CCOCC2)c([N+](=O)[O-])c1)c1ccc(N2CCN(Cc3ccc(C(F)(F)F)cc3-c3ccc(Cl)cc3)CC2)cc1Oc1cnc2[nH]ccc2c1  remaining binding (RPS6KA1 N-terminal kinase domain; cell-free assay; 1 µM): 95%
C[C@@H]1CCN(c2nccc(-c3cnn4ncccc34)n2)C1  remaining binding (RPS6KA1 C-terminal kinase domain; binding; 1 µM): 47%
CNC(=O)[C@@H]1CC[C@@H](n2c(-c3ccc4cnccc4c3)nc3ccc(C(=O)NCc4cccc(C(N)=O)c4)cc32)C1  remaining binding (RPS6KA1 C-terminal kinase domain; binding; 1 µM): 100%
O=C(N1CCS(=O)(=O)CC1)N1C[C@H](c2ccc(OC(F)(F)F)cc2)C[C@H](c2nc(C3CC3)no2)C1  remaining binding (RPS6KA1 C-terminal kinase domain; cell-free assay; 1 µM): 100%
